Measured values as given in ChEMBL document CHEMBL1135580, “6,7-Dihydro-2-benzothiophen-4(5H)-ones: a novel class of GABA-A alpha5 receptor inverse agonists” (J Med Chem, 2002).

What was measured:
[1] = molecular target: T1, GABA-A receptor; alpha-5/beta-3/gamma-2 (Homo sapiens) (UniProt P18507+P28472+P31644); assay: Percentage modulation of GABA EC20 against human GABA-A receptor alpha-5-beta-3-gamma-2 subunits expressed in Xenopus laevis oocytes; assay type: cell-based; conditions: Oocyte
[2] = molecular target: T2, GABA-A receptor; alpha-2/beta-3/gamma-2 (Homo sapiens, UniProt P18507+P28472+P47869); assay: Displacement of [3H]- Ro 15-1788 binding from human GABA-A receptor alpha-2-beta-3-gamma-2 subunits; assay type: protein-complex assay
T2 sequence (P18507 whole entry): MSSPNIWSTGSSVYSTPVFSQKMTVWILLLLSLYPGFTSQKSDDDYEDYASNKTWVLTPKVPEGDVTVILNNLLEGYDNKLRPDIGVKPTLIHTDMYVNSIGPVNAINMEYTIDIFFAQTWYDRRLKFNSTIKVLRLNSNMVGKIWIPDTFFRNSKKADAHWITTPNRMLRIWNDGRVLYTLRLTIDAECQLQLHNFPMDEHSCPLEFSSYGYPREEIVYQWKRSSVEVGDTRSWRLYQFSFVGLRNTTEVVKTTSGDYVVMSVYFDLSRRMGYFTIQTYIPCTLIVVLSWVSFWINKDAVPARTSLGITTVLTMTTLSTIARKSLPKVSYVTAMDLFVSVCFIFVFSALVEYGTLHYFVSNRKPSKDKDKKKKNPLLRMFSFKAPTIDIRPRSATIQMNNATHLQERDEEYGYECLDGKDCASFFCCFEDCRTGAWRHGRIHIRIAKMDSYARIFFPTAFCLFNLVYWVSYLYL
T2 sequence (P28472 whole entry): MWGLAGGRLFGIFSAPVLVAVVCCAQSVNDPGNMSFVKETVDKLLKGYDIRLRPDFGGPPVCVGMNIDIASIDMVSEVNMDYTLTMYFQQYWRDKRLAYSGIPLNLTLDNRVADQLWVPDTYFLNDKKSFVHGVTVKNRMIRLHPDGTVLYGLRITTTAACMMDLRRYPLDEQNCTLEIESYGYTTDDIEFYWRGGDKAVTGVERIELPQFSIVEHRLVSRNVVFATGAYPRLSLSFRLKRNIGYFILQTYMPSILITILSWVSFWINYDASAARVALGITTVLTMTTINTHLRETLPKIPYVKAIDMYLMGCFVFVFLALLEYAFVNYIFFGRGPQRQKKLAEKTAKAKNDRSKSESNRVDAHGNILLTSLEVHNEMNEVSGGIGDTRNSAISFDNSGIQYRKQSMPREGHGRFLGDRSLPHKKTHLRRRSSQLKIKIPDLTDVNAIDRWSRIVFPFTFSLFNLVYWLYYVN
T2 sequence (P47869 whole entry): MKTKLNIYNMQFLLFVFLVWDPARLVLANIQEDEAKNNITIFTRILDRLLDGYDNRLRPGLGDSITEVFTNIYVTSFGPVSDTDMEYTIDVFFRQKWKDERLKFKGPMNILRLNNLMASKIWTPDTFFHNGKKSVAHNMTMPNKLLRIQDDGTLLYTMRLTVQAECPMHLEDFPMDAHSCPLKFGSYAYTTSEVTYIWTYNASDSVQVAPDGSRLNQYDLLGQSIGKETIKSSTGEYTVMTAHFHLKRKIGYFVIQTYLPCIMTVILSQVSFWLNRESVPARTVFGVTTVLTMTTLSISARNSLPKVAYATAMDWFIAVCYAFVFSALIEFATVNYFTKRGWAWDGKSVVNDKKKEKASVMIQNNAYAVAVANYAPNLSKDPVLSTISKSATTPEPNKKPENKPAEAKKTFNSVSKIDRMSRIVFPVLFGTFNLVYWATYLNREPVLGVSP
How it was run: (§1)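 Radioligand displacement of [³H]Ro15-1788 from recombinant human GABA-A receptor subtypes. Ki values are the geometric mean ± SEM of three independent determinations.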

[3] = molecular target: T3, GABA-A receptor; alpha-3/beta-3/gamma-2 (Homo sapiens, UniProt P18507+P28472+P34903); assay: Displacement of [3H]- Ro 15-1788 binding from human GABA-A receptor alpha-3-beta-3-gamma-2 subunits; assay type: protein-complex assay; how it was run: as §1
T3 sequence (P18507 whole entry): T2 sequence (P18507 whole entry)
T3 sequence (P28472 whole entry): T2 sequence (P28472 whole entry)
T3 sequence (P34903 whole entry): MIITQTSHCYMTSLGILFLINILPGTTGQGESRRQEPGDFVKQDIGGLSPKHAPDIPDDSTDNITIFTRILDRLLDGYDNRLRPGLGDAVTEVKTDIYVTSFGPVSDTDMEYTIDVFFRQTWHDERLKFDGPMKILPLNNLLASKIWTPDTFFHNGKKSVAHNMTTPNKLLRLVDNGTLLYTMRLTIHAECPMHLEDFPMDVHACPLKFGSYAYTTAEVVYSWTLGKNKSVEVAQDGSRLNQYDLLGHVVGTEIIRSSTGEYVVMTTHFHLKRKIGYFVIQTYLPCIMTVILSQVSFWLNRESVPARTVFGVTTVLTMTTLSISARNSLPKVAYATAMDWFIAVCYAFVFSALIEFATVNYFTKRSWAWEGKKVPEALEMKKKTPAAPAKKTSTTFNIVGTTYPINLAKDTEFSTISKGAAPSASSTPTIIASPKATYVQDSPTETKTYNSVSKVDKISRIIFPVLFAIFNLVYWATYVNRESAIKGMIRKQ

[4] = molecular target: T4, Gamma-aminobutyric acid receptor subunit alpha-5 (Homo sapiens) (UniProt P31644); assay: Selectivity for GABA-A receptor alpha-5 subunit binding over alpha-1,2,3 when co-expressed with beta-3 and gamma-2
T4 sequence (whole entry): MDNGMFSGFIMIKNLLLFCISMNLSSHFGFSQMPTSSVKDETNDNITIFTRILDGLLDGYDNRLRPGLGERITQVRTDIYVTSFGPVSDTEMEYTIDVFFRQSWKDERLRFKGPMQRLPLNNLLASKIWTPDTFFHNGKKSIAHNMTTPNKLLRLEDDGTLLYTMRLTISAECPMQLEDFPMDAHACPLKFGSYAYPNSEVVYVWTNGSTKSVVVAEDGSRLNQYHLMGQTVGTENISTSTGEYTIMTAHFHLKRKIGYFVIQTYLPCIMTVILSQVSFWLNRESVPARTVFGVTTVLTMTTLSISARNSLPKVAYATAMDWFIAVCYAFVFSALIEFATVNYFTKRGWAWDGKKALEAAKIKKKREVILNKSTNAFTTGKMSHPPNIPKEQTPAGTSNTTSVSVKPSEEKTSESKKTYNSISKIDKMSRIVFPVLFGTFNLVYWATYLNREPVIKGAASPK
How it was run: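 Ratio of binding affinity for α5 over α1, α2 and α3. Each affinity comes from [³H]Ro15-1788 displacement at recombinant human receptors, with Ki as the geometric mean of three independent determinations.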

[5] = molecular target: T5, GABA-A receptor; alpha-1/beta-3/gamma-2 (Homo sapiens, UniProt P14867+P18507+P28472); assay: Displacement of [3H]- Ro 15-1788 binding from human GABA-A receptor alpha-1-beta-3-gamma-2 subunits; assay type: protein-complex assay; how it was run: as §1
T5 sequence (P14867 whole entry): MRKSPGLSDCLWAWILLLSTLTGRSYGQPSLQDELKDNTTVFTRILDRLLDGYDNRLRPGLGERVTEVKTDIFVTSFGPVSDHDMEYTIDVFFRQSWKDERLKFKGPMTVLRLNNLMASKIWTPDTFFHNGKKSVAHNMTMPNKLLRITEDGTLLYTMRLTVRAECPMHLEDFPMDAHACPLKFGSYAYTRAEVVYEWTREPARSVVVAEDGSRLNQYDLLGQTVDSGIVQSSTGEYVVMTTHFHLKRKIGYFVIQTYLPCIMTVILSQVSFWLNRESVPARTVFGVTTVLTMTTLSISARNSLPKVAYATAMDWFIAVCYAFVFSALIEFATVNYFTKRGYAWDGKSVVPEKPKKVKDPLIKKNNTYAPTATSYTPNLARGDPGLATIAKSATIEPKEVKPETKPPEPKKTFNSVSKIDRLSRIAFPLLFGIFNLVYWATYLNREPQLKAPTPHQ
T5 sequence (P18507 whole entry): T2 sequence (P18507 whole entry)
T5 sequence (P28472 whole entry): T2 sequence (P28472 whole entry)

[6] = molecular target: T6, GABA-A receptor; alpha-5/beta-3/gamma-2 (Homo sapiens, UniProt P18507+P28472+P31644); assay: Displacement of [3H]- Ro 15-1788 binding from human GABA-A receptor alpha-5-beta-3-gamma-2 subunits; assay type: protein-complex assay; how it was run: as §1
T6 sequence (P18507 whole entry): T2 sequence (P18507 whole entry)
T6 sequence (P28472 whole entry): T2 sequence (P28472 whole entry)
T6 sequence (P31644 whole entry): T4 sequence (whole entry)

[7] = molecular target: T1, GABA-A receptor; alpha-5/beta-3/gamma-2 (Homo sapiens); assay: Maximum modulation relative to GABA EC20 against human GABA-A receptor alpha-5-beta-3-gamma-2 subunits expressed in mammalian fibroblast L(tk-) cells; assay type: cell-based
How it was run: (§2)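 Whole-cell patch-clamp recording from mammalian fibroblast L(tk-) cells stably expressing GABA-A αxβ3γ2 (x = 1, 2, 3 or 5). Compound modulation of a submaximal (EC20) GABA current was recorded. Maximum modulation came from individually fitted concentration-response curves, at least five per value, given as mean ± SEM.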

[8] = molecular target: GABA-A receptor; alpha-1/beta-3/gamma-2 (Homo sapiens) (UniProt P14867+P18507+P28472); assay: Maximum modulation relative to GABA EC20 against human GABA-A receptor alpha-1-beta-3-gamma-2 subunits expressed in mammalian fibroblast L(tk-) cells; assay type: cell-based; how it was run: as §2
[9] = molecular target: GABA-A receptor; alpha-2/beta-3/gamma-2 (Homo sapiens) (UniProt P18507+P28472+P47869); assay: Maximum modulation relative to GABA EC20 against human GABA-A receptor alpha-2-beta-3-gamma-2 subunits expressed in mammalian fibroblast L(tk-) cells; assay type: cell-based; how it was run: as §2
[10] = molecular target: GABA-A receptor; alpha-3/beta-3/gamma-2 (Homo sapiens) (UniProt P18507+P28472+P34903); assay: Maximum modulation relative to GABA EC20 against human GABA-A receptor alpha-3-beta-3-gamma-2 subunits expressed in mammalian fibroblast L(tk-) cells; assay type: cell-based; how it was run: as §2

SMILES | Efficacy [1] | Ki [2] | Ki [3] | Selectivity [4] | Ki [5] | Ki [6] | Efficacy [7] | Efficacy [8] | Efficacy [9] | Efficacy [10]
CSc1sc(-c2cc[nH]n2)c2c1C(=O)CC(C)(C)C2 | -3% | 56 nM | 21 nM | 13 | 66 nM | 5.2 nM |  |  |  | 
CSc1sc(-c2ccccn2)c2c1C(=O)CC(C)(C)C2 | -31% | 26 nM | 25 nM | 26 | 45 nM | 1.7 nM |  |  |  | 
CC(C)Sc1sc(-c2cc[nH]n2)c2c1C(=O)CC(C)(C)C2 |  | 12 nM | 7 nM | 6 | 5 nM | 2 nM |  |  |  | 
CCc1c(C(=O)OC)ncc2[nH]c3cc(OC)c(OC)cc3c12 | -34% | 13 nM | 7.5 nM | 3 | 10 nM | 2.2 nM | -57% | -71% | -53% | -62%
CSc1sc(-c2nccs2)c2c1C(=O)CC(C)(C)C2 | -24% | 44 nM | 47 nM | 28 | 61 nM | 2.2 nM |  |  |  | 
CC1(C)CC(=O)c2c(SCCO)sc(-c3ccccn3)c2C1 | -39% | 5.2 nM | 10 nM | 20 | 3.6 nM | 0.5 nM |  |  |  | 
CC1(C)CC(=O)c2c(SCCO)sc(-c3cc[nH]n3)c2C1 |  | 21 nM | 24 nM | 11 | 31 nM | 2.9 nM |  |  |  | 
CSc1sc(-c2cccnc2)c2c1C(=O)CC(C)(C)C2 | -40% | 31 nM | 33 nM | 28 | 165 nM | 5.8 nM |  |  |  | 
CSc1sc(-c2ccncc2)c2c1C(=O)CC(C)(C)C2 | -20% | 43 nM | 35 nM | 19 | 172 nM | 9.1 nM |  |  |  | 
CCSc1sc(-c2cc[nH]n2)c2c1C(=O)CC(C)(C)C2 |  | 16 nM | 16 nM | 10 | 12 nM | 1.6 nM |  |  |  | 
CC1(C)CC(=O)c2c(SCCO)sc(-c3nccs3)c2C1 | -38% | 16 nM | 20 nM | 13 | 20 nM | 1.6 nM | -51% | -21% | -1% | -3%
CC1(C)CC(=O)c2c(SSc3nccs3)sc(-c3cc[nH]n3)c2C1 | -7% | 19 nM | 48 nM | 3 | 4.3 nM | 1.4 nM |  |  |  | 
